Laboratory results from ChEMBL document CHEMBL5724801, “EUbOPEN Chemogenomics Library - Multiplex” (2024).
Values joined by “and” are separate entries in the source; they are usually repeats but may differ in a detail not shown here. Identical values can stand only once.

Test system: U2OS
Assay: Multiplex assay against U2OS
Format: toxicity, cell-based
Details: human
How it was run: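 Values for tubulin, mitochondrial-mass and membrane-permeability phenotypes are per cents of cells with healthy nuclei. These cells were identified by CellPathfinder machine-learning gating of live cells that had been stained at seeding with Hoechst33342, BioTracker Green Microtubule Cytoskeleton Dye, MitoTracker Red and Annexin V Alexa Fluor 680 and imaged on a CQ1 microscope at 37°C and 5% CO2 after compound addition. The gating first set Hoechst high-intensity objects apart from normal cells, then split normal cells into healthy, pyknosed or fragmented nuclei, and pyknosed cells into mitotic or apoptotic.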

[1] = 12 h, 1 µM, compound concentration 1 uM
[2] = 12 h, 10 µM, compound concentration 10 uM
[3] = 24 h, 1 µM, compound concentration 1 uM
[4] = 24 h, 10 µM, compound concentration 10 uM
[5] = 48 h, 1 µM, compound concentration 1 uM
[6] = 48 h, 10 µM, compound concentration 10 uM

## COc1cccc2c1c(NS(=O)(=O)c1ccc(Cl)s1)nn2Cc1cccc(CNC(=O)C(C)(C)O)c1
[1]
  Population Apoptotic (%): 86% and 81%
  Population Fragmented Nuclei (%): 23% and 29%
  Population Healthy Nuclei (%): 67% and 64%
  Population Hoechst High Intensity Objects (%): 3% and 6%
  Population Membrane Permeable-Phenotype (%): 4% and 7%
  Population Mitochondria Different-Phenotype (%): 1% and 3%
  Population Mitotic Cells (%): 13% and 18%
  Population Normal (%): 96% and 93%
  Population Pyknosed Nuclei (%): 9% and 5%
  Population Tubulin-Different-Phenotype (%): 1% and 6%
  Total Cell Count: 261 and 201
[2]
  Population Apoptotic (%): 76% and 83%
  Population Fragmented Nuclei (%): 26% and 25%
  Population Healthy Nuclei (%): 65% and 70%
  Population Hoechst High Intensity Objects (%): 1% and 5%
  Population Membrane Permeable-Phenotype (%): 6% and 8%
  Population Mitochondria Different-Phenotype (%): 2% and 3%
  Population Mitotic Cells (%): 23% and 16%
  Population Normal (%): 98% and 94%
  Population Pyknosed Nuclei (%): 8% and 4%
  Population Tubulin-Different-Phenotype (%): 4% and 2%
  Total Cell Count: 264 and 140
[3]
  Population Apoptotic (%): 96% and 90%
  Population Fragmented Nuclei (%): 20% and 28%
  Population Healthy Nuclei (%): 70% and 66%
  Population Hoechst High Intensity Objects (%): 1% and 5%
  Population Membrane Permeable-Phenotype (%): 5% and 8%
  Population Mitochondria Different-Phenotype (%): 1% and 3%
  Population Mitotic Cells (%): 3% and 9%
  Population Normal (%): 98% and 94%
  Population Pyknosed Nuclei (%): 8% and 4%
  Population Tubulin-Different-Phenotype (%): 3% and 6%
  Total Cell Count: 307 and 242
[4]
  Population Apoptotic (%): 90% and 88%
  Population Fragmented Nuclei (%): 25%
  Population Healthy Nuclei (%): 64% and 68%
  Population Hoechst High Intensity Objects (%): 1% and 5%
  Population Membrane Permeable-Phenotype (%): 5% and 8%
  Population Mitochondria Different-Phenotype (%): 3% and 4%
  Population Mitotic Cells (%): 10% and 11%
  Population Normal (%): 98% and 94%
  Population Pyknosed Nuclei (%): 10% and 5%
  Population Tubulin-Different-Phenotype (%): 2%
  Total Cell Count: 304 and 167
[5]
  Population Apoptotic (%): 95% and 74%
  Population Fragmented Nuclei (%): 14% and 22%
  Population Healthy Nuclei (%): 76% and 68%
  Population Hoechst High Intensity Objects (%): 1% and 7%
  Population Membrane Permeable-Phenotype (%): 4% and 5%
  Population Mitochondria Different-Phenotype (%): 1% and 4%
  Population Normal (%): 98% and 92%
  Population Pyknosed Nuclei (%): 9%
  Population Tubulin-Different-Phenotype (%): 2% and 5%
  Total Cell Count: 463 and 314
[6]
  Population Apoptotic (%): 93% and 100%
  Population Fragmented Nuclei (%): 20% and 22%
  Population Healthy Nuclei (%): 71%
  Population Hoechst High Intensity Objects (%): 2% and 3%
  Population Membrane Permeable-Phenotype (%): 5%
  Population Mitochondria Different-Phenotype (%): 2% and 3%
  Population Mitotic Cells (%): 6% and 0%
  Population Normal (%): 97% and 96%
  Population Pyknosed Nuclei (%): 8% and 5%
  Population Tubulin-Different-Phenotype (%): 3%
  Total Cell Count: 413 and 235

## CCOc1c2c(c(OCC)c3ncccc13)CN(c1ccc(CS(=O)(=O)NC(=O)Cc3ccccc3OC)cc1C)C2=O
[1]
  Population Apoptotic (%): 64% and 100%
  Population Fragmented Nuclei (%): 22% and 13%
  Population Healthy Nuclei (%): 70% and 82%
  Population Hoechst High Intensity Objects (%): 2% and 1%
  Population Membrane Permeable-Phenotype (%): 7% and 9%
  Population Mitochondria Different-Phenotype (%): 3%
  Population Normal (%): 97% and 98%
  Population Pyknosed Nuclei (%): 7% and 4%
  Population Tubulin-Different-Phenotype (%): 2% and 6%
  Total Cell Count: 189 and 93
[2]
  Population Apoptotic (%): 81% and 80%
  Population Fragmented Nuclei (%): 30% and 21%
  Population Healthy Nuclei (%): 63% and 75%
  Population Hoechst High Intensity Objects (%): 2%
  Population Membrane Permeable-Phenotype (%): 5% and 8%
  Population Mitochondria Different-Phenotype (%): 3% and 6%
  Population Mitotic Cells (%): 18% and 20%
  Population Normal (%): 97%
  Population Pyknosed Nuclei (%): 6% and 3%
  Population Tubulin-Different-Phenotype (%): 2% and 3%
  Total Cell Count: 248 and 136
[3]
  Population Apoptotic (%): 80% and 100%
  Population Fragmented Nuclei (%): 21% and 19%
  Population Healthy Nuclei (%): 71% and 76%
  Population Hoechst High Intensity Objects (%): 3% and 1%
  Population Membrane Permeable-Phenotype (%): 4% and 7%
  Population Mitochondria Different-Phenotype (%): 0% and 4%
  Population Mitotic Cells (%): 20% and 0%
  Population Normal (%): 96% and 98%
  Population Pyknosed Nuclei (%): 6% and 4%
  Population Tubulin-Different-Phenotype (%): 1% and 4%
  Total Cell Count: 235 and 125
[4]
  Population Apoptotic (%): 76% and 100%
  Population Fragmented Nuclei (%): 27% and 17%
  Population Healthy Nuclei (%): 61% and 76%
  Population Hoechst High Intensity Objects (%): 3% and 0%
  Population Membrane Permeable-Phenotype (%): 6%
  Population Mitochondria Different-Phenotype (%): 2%
  Population Mitotic Cells (%): 23% and 0%
  Population Normal (%): 96% and 99%
  Population Pyknosed Nuclei (%): 10% and 5%
  Population Tubulin-Different-Phenotype (%): 1% and 5%
  Total Cell Count: 285 and 152
[5]
  Population Apoptotic (%): 85% and 100%
  Population Fragmented Nuclei (%): 19% and 17%
  Population Healthy Nuclei (%): 74% and 79%
  Population Hoechst High Intensity Objects (%): 2% and 4%
  Population Membrane Permeable-Phenotype (%): 3% and 7%
  Population Mitochondria Different-Phenotype (%): 1% and 3%
  Population Mitotic Cells (%): 15% and 0%
  Population Normal (%): 97% and 95%
  Population Pyknosed Nuclei (%): 5% and 2%
  Population Tubulin-Different-Phenotype (%): 2% and 5%
  Total Cell Count: 344 and 167
[6]
  Population Apoptotic (%): 91% and 100%
  Population Fragmented Nuclei (%): 19% and 18%
  Population Healthy Nuclei (%): 71% and 74%
  Population Hoechst High Intensity Objects (%): 2%
  Population Membrane Permeable-Phenotype (%): 5% and 8%
  Population Mitochondria Different-Phenotype (%): 1% and 4%
  Population Mitotic Cells (%): 8% and 0%
  Population Normal (%): 97%
  Population Pyknosed Nuclei (%): 9% and 6%
  Population Tubulin-Different-Phenotype (%): 2% and 3%
  Total Cell Count: 385 and 236
